Results as given in ChEMBL document CHEMBL1152599, “Synthesis and in vitro activities of new anticancer duplex drugs linking 2'-deoxy-5-fluorouridine (5-FdU) with 3'-C-ethynylcytidine (ECyd) via a phosphodiester bonding” (2009).

Legend:
Assay type in all cases: functional
RXF 393 = experiment: Anticancer activity against human RXF393 cells after 48 hrs by sulforhodamine B assay; conditions: RXF 393, 48 h
Outline: (§1)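 NCI 60-cell-line anticancer screen. Each compound is tested at a minimum of five concentrations in 10-fold dilutions with 48 h drug exposure. Cell viability/growth is estimated by sulforhodamine B protein staining. GI50 is the log10 molar concentration giving 50% growth inhibition, read from the dose-response curves and mean graphs of the NCI data screening report. TGI was taken from double screens.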

SK-MEL-5 = experiment: Anticancer activity against human SK-MEL-5 cells after 48 hrs by sulforhodamine B assay; conditions: SK-MEL-5, 48 h; outline: as §1
CCRF-CEM = experiment: Anticancer activity against human CCRF-CEM cells after 48 hrs by sulforhodamine B assay; outline: as §1
ACHN = experiment: Anticancer activity against human ACHN cells after 48 hrs by sulforhodamine B assay; outline: as §1
SN12C = experiment: Anticancer activity against human SN12C cells after 48 hrs by sulforhodamine B assay; outline: as §1
SNB-75 = experiment: Anticancer activity against human SNB75 cells after 48 hrs by sulforhodamine B assay; conditions: SNB-75, 48 h
Outline: (§2)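 Tested in the NCI 60-human-tumour-cell-line screen. Compounds were applied at a minimum of five concentrations in 10-fold dilutions with 48 h exposure. Cell growth was estimated by sulforhodamine B protein staining. GI50 (log10 of molar concentration giving 50% growth inhibition) and TGI were read from the data sheets, dose-response curves and mean graphs. Some cell lines were screened twice.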

U-251 = experiment: Anticancer activity against human U251 cells after 48 hrs by sulforhodamine B assay; conditions: U-251, 48 h; outline: as §2
SF-539 = experiment: Anticancer activity against human SF539 cells after 48 hrs by sulforhodamine B assay; conditions: SF-539, 48 h; outline: as §1
DU-145 = experiment: Anticancer activity against human DU145 cells after 48 hrs by sulforhodamine B assay; conditions: DU-145, 48 h; outline: as §1
KM12 = experiment: Anticancer activity against human KM12 cells after 48 hrs by sulforhodamine B assay; conditions: KM12, 48 h; outline: as §1
IGROV-1 = experiment: Anticancer activity against human IGROV1 cells after 48 hrs by sulforhodamine B assay; conditions: IGROV-1, 48 h; outline: as §1
HCT-116 = experiment: Anticancer activity against human HCT116 cells after 48 hrs by sulforhodamine B assay; conditions: HCT-116, 48 h; outline: as §1
T47D = experiment: Anticancer activity against human T47D cells after 48 hrs by sulforhodamine B assay; outline: as §2
LOX IMVI = experiment: Anticancer activity against human LOXIMVI cells after 48 hrs by sulforhodamine B assay; outline: as §1
SF-268 = experiment: Anticancer activity against human SF268 cells after 48 hrs by sulforhodamine B assay; conditions: SF-268, 48 h; outline: as §1
NCI-H460 = experiment: Anticancer activity against human NCI-H460 cells after 48 hrs by sulforhodamine B assay; conditions: NCI-H460, 48 h; outline: as §1
UO-31 = experiment: Anticancer activity against human UO31 cells after 48 hrs by sulforhodamine B assay; conditions: UO-31, 48 h; outline: as §2
NCI-H322M = experiment: Anticancer activity against human NCI-H322M cells after 48 hrs by sulforhodamine B assay; outline: as §1
TK-10 = experiment: Anticancer activity against human TK10 cells after 48 hrs by sulforhodamine B assay; conditions: TK-10, 48 h; outline: as §2
K562 = experiment: Anticancer activity against human K562 cells after 48 hrs by sulforhodamine B assay; conditions: K562, 48 h; outline: as §1
MDA-MB-435 = experiment: Anticancer activity against human MDA-MB-435 cells after 48 hrs by sulforhodamine B assay; conditions: MDA-MB-435, 48 h; outline: as §1
SK-MEL-28 = experiment: Anticancer activity against human SK-MEL-28 cells after 48 hrs by sulforhodamine B assay; conditions: SK-MEL-28, 48 h; outline: as §1
PC-3 = experiment: Anticancer activity against human PC3 cells after 48 hrs by sulforhodamine B assay; conditions: PC-3, 48 h; outline: as §1
HOP-62 = experiment: Anticancer activity against human HOP62 cells after 48 hrs by sulforhodamine B assay; conditions: HOP-62, 48 h; outline: as §1
NCI-H226 = experiment: Anticancer activity against human NCI-H226 cells after 48 hrs by sulforhodamine B assay; conditions: NCI-H226, 48 h; outline: as §1
SK-MEL-2 = experiment: Anticancer activity against human SK-MEL-2 cells after 48 hrs by sulforhodamine B assay; conditions: SK-MEL-2, 48 h; outline: as §1
HCC 2998 = experiment: Anticancer activity against human HCC2998 cells after 48 hrs by sulforhodamine B assay; conditions: HCC 2998, 48 h; outline: as §1
A549 = experiment: Anticancer activity against human A549 cells after 48 hrs by sulforhodamine B assay; conditions: A549, 48 h; outline: as §1
NCI/ADR-RES = experiment: Anticancer activity against human NCI/ADR-RES cells after 48 hrs by sulforhodamine B assay; outline: as §1
OVCAR-5 = experiment: Anticancer activity against human OVCAR5 cells after 48 hrs by sulforhodamine B assay; conditions: OVCAR-5, 48 h; outline: as §1
[1] = Anticancer activity against human […] cells after 48 hrs by sulforhodamine B assay; outline: as §1
A498 = experiment: Anticancer activity against human A498 cells after 48 hrs by sulforhodamine B assay; conditions: A498, 48 h; outline: as §1
786-0 = experiment: Anticancer activity against human 786-0 cells after 48 hrs by sulforhodamine B assay; conditions: 786-0, 48 h; outline: as §1
COLO 205 = experiment: Anticancer activity against human COLO205 cells after 48 hrs by sulforhodamine B assay; conditions: COLO 205, 48 h; outline: as §1
OVCAR-4 = experiment: Anticancer activity against human OVCAR4 cells after 48 hrs by sulforhodamine B assay; conditions: OVCAR-4, 48 h; outline: as §1
SF-295 = experiment: Anticancer activity against human SF295 cells after 48 hrs by sulforhodamine B assay; conditions: SF-295, 48 h; outline: as §1
M14 = experiment: Anticancer activity against human M14 cells after 48 hrs by sulforhodamine B assay; conditions: M14, 48 h; outline: as §1
SW-620 = experiment: Anticancer activity against human SW620 cells after 48 hrs by sulforhodamine B assay; conditions: SW-620, 48 h; outline: as §2
UACC-62 = experiment: Anticancer activity against human UACC62 cells after 48 hrs by sulforhodamine B assay; conditions: UACC-62, 48 h; outline: as §2
CAKI-1 = experiment: Anticancer activity against human Caki1 cells after 48 hrs by sulforhodamine B assay; conditions: CAKI-1, 48 h; outline: as §1
HL-60 = experiment: Anticancer activity against human HL-60(TB) cells after 48 hrs by sulforhodamine B assay; conditions: HL-60, 48 h
Outline: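 NCI 60-cell-line anticancer screen. Drugs tested at a minimum of five concentrations at 10-fold dilutions with 48 h exposure. Cell growth estimated by sulforhodamine B protein assay. GI50 is log10 of the molar concentration giving 50% growth inhibition, read from the screening data sheet, dose-response curves and mean graphs.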

MDA-MB-231 = experiment: Anticancer activity against human MDA-MB-231 cells after 48 hrs by sulforhodamine B assay; conditions: MDA-MB-231, 48 h; outline: as §1
NCI-H522 = experiment: Anticancer activity against human NCI-H522 cells after 48 hrs by sulforhodamine B assay; conditions: NCI-H522, 48 h; outline: as §1
HCT-15 = experiment: Anticancer activity against human HCT15 cells after 48 hrs by sulforhodamine B assay; conditions: HCT-15, 48 h; outline: as §1
OVCAR-8 = experiment: Anticancer activity against human OVCAR8 cells after 48 hrs by sulforhodamine B assay; conditions: OVCAR-8, 48 h; outline: as §1
Malme-3M = experiment: Anticancer activity against human MALME-3M cells after 48 hrs by sulforhodamine B assay; outline: as §1
BT-549 = experiment: Anticancer activity against human BT549 cells after 48 hrs by sulforhodamine B assay; conditions: BT-549, 48 h; outline: as §1
HOP-92 = experiment: Anticancer activity against human HOP92 cells after 48 hrs by sulforhodamine B assay; conditions: HOP-92, 48 h; outline: as §1
SNB-19 = experiment: Anticancer activity against human SNB19 cells after 48 hrs by sulforhodamine B assay; conditions: SNB-19, 48 h; outline: as §1
SK-OV-3 = experiment: Anticancer activity against human SKOV3 cells after 48 hrs by sulforhodamine B assay; conditions: SK-OV-3, 48 h; outline: as §1
HT-29 = experiment: Anticancer activity against human HT-29 cells after 48 hrs by sulforhodamine B assay; conditions: HT-29, 48 h; outline: as §1
SR = experiment: Anticancer activity against human SR cells after 48 hrs by sulforhodamine B assay; outline: as §2
MDA-N = experiment: Anticancer activity against human MDA-N cells after 48 hrs by sulforhodamine B assay; outline: as §1
UACC-257 = experiment: Anticancer activity against human UACC257 cells after 48 hrs by sulforhodamine B assay; conditions: UACC-257, 48 h; outline: as §2
MOLT-4 = experiment: Anticancer activity against human MOLT4 cells after 48 hrs by sulforhodamine B assay; conditions: MOLT-4, 48 h; outline: as §1
[2] = Anticancer activity against human Hs 578T cells after 48 hrs by sulforhodamine B assay; outline: as §1
NCI-H23 = experiment: Anticancer activity against human NCI-H23 cells after 48 hrs by sulforhodamine B assay; conditions: NCI-H23, 48 h; outline: as §1
MCF7 = experiment: Anticancer activity against human MCF7 cells after 48 hrs by sulforhodamine B assay; conditions: MCF7, 48 h; outline: as §1
EKVX = experiment: Anticancer activity against human EKVX cells after 48 hrs by sulforhodamine B assay; outline: as §1
OVCAR-3 = experiment: Anticancer activity against human OVCAR-3 cells after 48 hrs by sulforhodamine B assay; conditions: OVCAR-3, 48 h; outline: as §1

Molecule `C#C[C@@]1(O)[C@@H](CO)O[C@@H](n2ccc(N)nc2=O)[C@@H]1O` [TAS-106] has a GI50 (RXF 393) of 25.1 nM, a GI50 (SK-MEL-5) of 10 nM and a GI50 (CCRF-CEM) of under 10 nM. The GI50 (ACHN) was under 10 nM, the GI50 (SN12C) was under 10 nM and the GI50 (SNB-75) was 15.8 nM. The GI50 (U-251) was 19.9 nM, the GI50 (SF-539) was 39.8 nM and the GI50 (DU-145) was under 10 nM. It also gave a GI50 (KM12) of under 10 nM, a GI50 (IGROV-1) of 12.6 nM and a GI50 (HCT-116) of under 10 nM. For the same molecule, the GI50 (T47D) was under 10 nM, the GI50 (LOX IMVI) was under 10 nM and the GI50 (SF-268) was 15.8 nM. It also gave a GI50 (NCI-H460) of under 10 nM, a GI50 (UO-31) of under 10 nM and a GI50 (NCI-H322M) of 19.9 nM. The GI50 (TK-10) was 15.8 nM, the GI50 (K562) was under 10 nM and the GI50 (MDA-MB-435) was under 10 nM. For the same molecule, the GI50 (SK-MEL-28) was 50.1 nM, the GI50 (PC-3) was 31.6 nM and the GI50 (HOP-62) was under 10 nM. It also gave a GI50 (NCI-H226) of 15.8 nM, a GI50 (SK-MEL-2) of 12.6 nM and a GI50 (HCC 2998) of under 10 nM. It also gave a GI50 (A549) of under 10 nM, a GI50 (NCI/ADR-RES) of under 10 nM and a GI50 (OVCAR-5) of 50.1 nM. For the same molecule, the GI50 [1] was under 10 nM, the GI50 (A498) was under 10 nM and the GI50 (786-0) was under 10 nM. For the same molecule, the GI50 (COLO 205) was under 10 nM, the GI50 (OVCAR-4) was 158 nM and the GI50 (SF-295) was under 10 nM. The GI50 (M14) was 39.8 nM, the GI50 (SW-620) was under 10 nM and the GI50 (UACC-62) was 31.6 nM. It also gave a GI50 (CAKI-1) of under 10 nM, a GI50 (HL-60) of under 10 nM and a GI50 (MDA-MB-231) of 39.8 nM. For the same molecule, the GI50 (NCI-H522) was under 10 nM, the GI50 (HCT-15) was under 10 nM and the GI50 (OVCAR-8) was under 10 nM. The GI50 (Malme-3M) was 15.8 nM, the GI50 (BT-549) was 39.8 nM and the GI50 (HOP-92) was 63.1 nM. The GI50 (SNB-19) was 63.1 nM, the GI50 (SK-OV-3) was 79.4 nM and the GI50 (HT-29) was under 10 nM. The GI50 (SR) was under 10 nM, the GI50 (MDA-N) was 12.6 nM and the GI50 (UACC-257) was 79.4 nM. It also gave a GI50 (MOLT-4) of under 10 nM, a GI50 [2] of 12.6 nM and a GI50 (NCI-H23) of 31.6 nM. The GI50 (MCF7) was under 10 nM, the GI50 (EKVX) was 63.1 nM and the GI50 (OVCAR-3) was 79.4 nM.
